From ChEMBL document CHEMBL4138161, “Discovery of simplified sampangine derivatives as novel fungal biofilm inhibitors” (Eur J Med Chem, 2018)
Values after ≈ are worked out from the molar mass of the structure shown.

Key:
Format in all cases: functional
[1] = system: Candida albicans; assay: Antifungal activity against Candida albicans SC5314 after 24 hrs by spectrophotometric analysis; conditions: SC5314, 24 h
In short: (§1)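 Broth microdilution in RPMI 1640, inoculum 5×10^3 CFU/mL, compounds from 6.4 mg/mL DMSO stocks, 35 ℃ for 24 h. Growth read as OD600; MIC80 taken as lowest concentration giving 80% growth inhibition. Triplicate.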

[2] = system: Candida parapsilosis; assay: Antifungal activity against Candida parapsilosis 22019 after 24 hrs by spectrophotometric analysis; conditions: Lodderomyces parapsilosis, 22019, 24 h; in short: as §1
[3] = system: Nakaseomyces glabratus; assay: Antifungal activity against Candida glabrata 537 after 24 hrs by spectrophotometric analysis; conditions: Nakaseomyces glabratus, 537, 24 h; in short: as §1
[4] = system: Cryptococcus neoformans; assay: Antifungal activity against Cryptococcus neoformans 32609 after 24 hrs by spectrophotometric analysis; conditions: Cryptococcus neoformans, 32609, 24 h; in short: as §1
[5] = system: Aspergillus fumigatus; assay: Antifungal activity against Aspergillus fumigatus 07544 after 24 hrs by spectrophotometric analysis; conditions: Aspergillus fumigatus, 07544, 24 h; in short: as §1
[6] = system: Trichophyton rubrum; assay: Antifungal activity against Trichophyton rubrum Cmccftla after 24 hrs by spectrophotometric analysis; in short: as §1
[7] = system: Nannizzia gypsea; assay: Antifungal activity against Microsporum gypseum Cmccfmza after 24 hrs by spectrophotometric analysis; in short: as §1

| Compound | MIC80 [1] [µg/mL] | MIC80 [2] [µg/mL] | MIC80 [3] [µg/mL] | MIC80 [4] [µg/mL] | MIC80 [5] [µg/mL] | MIC80 [6] [µg/mL] | MIC80 [7] [µg/mL] |
| --- | --- | --- | --- | --- | --- | --- | --- |
| Cc1ccnc2c1C(=O)c1cn(C)cc1C2=O | > 64 | > 64 | > 64 | > 64 | > 64 | 64 (≈ 283 µM) | > 64 |
| Cc1ccnc2cc3cc([N+](=O)[O-])sc3cc12 | > 64 | > 64 | 16 (≈ 65.5 µM) | > 64 | > 64 | 4 (≈ 16.4 µM) | > 64 |
| Cc1ccnc2c1C(=O)c1sccc1C2=O | 16 (≈ 69.8 µM) | > 64 | 8 (≈ 34.9 µM) | 16 (≈ 69.8 µM) | 16 (≈ 69.8 µM) | 4 (≈ 17.4 µM) | > 64 |
| Cc1ccnc2c1C(=O)c1scc(N)c1C2=O | 32 (≈ 131 µM) | > 64 | > 64 | > 64 | > 64 | > 64 | > 64 |
| Cc1ccnc2c1C(=O)c1occc1C2=O | > 64 | > 64 | > 64 | 64 (≈ 300 µM) | > 64 | > 64 | > 64 |
| CC(C)(C)OC(=O)N1CCC(c2ccnc3c2C(=O)c2sc([N+](=O)[O-])cc2C3=O)CC1 | 32 (≈ 72.2 µM) | > 64 | > 64 | 8 (≈ 18 µM) | > 64 | 8 (≈ 18 µM) | 16 (≈ 36.1 µM) |
| CC(C)(C)OC(=O)/C=C/c1ccnc2c1C(=O)c1sc([N+](=O)[O-])cc1C2=O | 16 (≈ 41.4 µM) | 32 (≈ 82.8 µM) | > 64 | 4 (≈ 10.4 µM) | 32 (≈ 82.8 µM) | 8 (≈ 20.7 µM) | 4 (≈ 10.4 µM) |
| Cc1ccnc2c1[C@H](O)c1sc([N+](=O)[O-])cc1[C@@H]2O (relative stereo) | 2 (≈ 7.19 µM) | 8 (≈ 28.7 µM) | 2 (≈ 7.19 µM) | 4 (≈ 14.4 µM) | 16 (≈ 57.5 µM) | 2 (≈ 7.19 µM) | 8 (≈ 28.7 µM) |
| O=C1c2ccccc2-c2nccc3ccnc1c23 [SAMPANGINE] | 0.5 (≈ 2.15 µM) | 4 (≈ 17.2 µM) | 16 (≈ 68.9 µM) | 2 (≈ 8.61 µM) | 16 (≈ 68.9 µM) | 16 (≈ 68.9 µM) | > 64 |

Further lines, results first:

| MIC80 [1] [µg/mL] | MIC80 [2] [µg/mL] | MIC80 [3] [µg/mL] | MIC80 [4] [µg/mL] | MIC80 [5] [µg/mL] | MIC80 [6] [µg/mL] | MIC80 [7] [µg/mL] | Compound |
| --- | --- | --- | --- | --- | --- | --- | --- |
| > 64 | > 64 | > 64 | 32 (≈ 93.2 µM) | > 64 | > 64 | 64 (≈ 186 µM) | O=C1c2cc([N+](=O)[O-])sc2C(=O)c2c(C3CCNCC3)ccnc21 |
| 16 (≈ 43.7 µM) | 16 (≈ 43.7 µM) | > 64 | 8 (≈ 21.8 µM) | 16 (≈ 43.7 µM) | 16 (≈ 43.7 µM) | 16 (≈ 43.7 µM) | COc1ccccc1-c1ccnc2c1C(=O)c1sc([N+](=O)[O-])cc1C2=O |
| 4 (≈ 11 µM) | 4 (≈ 11 µM) | 8 (≈ 22 µM) | 0.5 (≈ 1.37 µM) | 4 (≈ 11 µM) | 1 (≈ 2.74 µM) | 1 (≈ 2.74 µM) | CC(c1ccccc1)c1ccnc2c1C(=O)c1sc([N+](=O)[O-])cc1C2=O (stereo not given) |
| 0.25 (≈ 0.912 µM) | 1 (≈ 3.65 µM) | 1 (≈ 3.65 µM) | 0.5 (≈ 1.82 µM) | 2 (≈ 7.29 µM) | 0.5 (≈ 1.82 µM) | 2 (≈ 7.29 µM) | Cc1ccnc2c1C(=O)c1sc([N+](=O)[O-])cc1C2=O |
| 32 (≈ 84.3 µM) | 32 (≈ 84.3 µM) | > 64 | 16 (≈ 42.2 µM) | > 64 | 4 (≈ 10.5 µM) | 16 (≈ 42.2 µM) | CN(C)c1ccc(-c2ccnc3c2C(=O)c2sc([N+](=O)[O-])cc2C3=O)cc1 |
| 4 (≈ 12.3 µM) | 4 (≈ 12.3 µM) | 4 (≈ 12.3 µM) | 2 (≈ 6.13 µM) | 16 (≈ 49 µM) | 16 (≈ 49 µM) | 8 (≈ 24.5 µM) | O=C1c2cc([N+](=O)[O-])sc2C(=O)c2c(-c3ccco3)ccnc21 |
